The source of these data is ChEMBL document CHEMBL3758135 (J Nat Prod, 2015).

In one assay the target is T1, Prostaglandin E synthase (Homo sapiens, UniProt O14684).
T1 sequence (O14684 whole entry): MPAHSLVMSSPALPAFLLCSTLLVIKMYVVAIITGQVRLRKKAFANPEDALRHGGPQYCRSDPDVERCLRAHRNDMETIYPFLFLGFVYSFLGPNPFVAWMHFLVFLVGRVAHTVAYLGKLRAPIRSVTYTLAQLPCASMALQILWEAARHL
Nature of the assay: Inhibition of mPGES-1 in human IL-1beta-stimulated A549 cell microsomes assessed as reduction of PGE2 formation from PGH2 preincubated for 15 mins by HPLC analysis. The class given is cell-based. The method, boiled down: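 A549 cells stimulated with 2 ng/mL IL-1β for 72 h at 37 °C, 5% CO2, then sonicated and homogenized. Microsomal pellet collected at 174000g, 1 h, 4 °C. Membranes diluted in 0.1 M K3PO4, pH 7.4, with 2.5 mM glutathione. Compound or vehicle added for 15 min at 4 °C. Reaction started with 20 μM PGH2, stopped after 1 min with FeCl2/citric acid containing 11β-PGE2 internal standard. PGE2 measured by SPE-HPLC.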

In another assay the target is Histone deacetylase. Nature of the assay: Inhibition of HDAC in human HeLa cell nuclear extract using BML-KI104 Fluor de Lys as substrate by fluorescence-based assay.

Each structure is given as a SMILES string.

A word on the IC50: it is the midpoint of a concentration-inhibition curve.

Take `COc1cc(/C=C/C(=O)C(C/C=C(\C)CCC=C(C)C)C(=O)/C=C/c2ccc(OC/C=C(\C)CCC=C(C)C)c(OC)c2)ccc1OC/C=C(\C)CCC=C(C)C`: the IC50 was 2 µM at Prostaglandin E synthase and 217 µM on Histone deacetylase.
The matching figures for `COc1cc(/C=C/C(=O)CC(=O)/C=C/c2ccc(OC/C=C(\C)CCC=C(C)C)c(OC)c2)ccc1O`: 1.02 µM and 495 µM.
For the compound `COc1cc(/C=C/C(=O)CC(=O)/C=C/c2ccc(OC/C=C(\C)CCC=C(C)C)c(OC)c2)ccc1OC/C=C(\C)CCC=C(C)C`, the IC50 at Prostaglandin E synthase worked out at 2 µM; at Histone deacetylase, 188 µM.
Taken in the same sequence, the figures for `COc1cc(/C=C/C(=O)CC(=O)/C=C/c2ccc(OCC=C(C)C)c(OC)c2)ccc1OCC=C(C)C` were 2 µM and 347 µM.
For `COc1cc(/C=C/C(=O)C(C/C=C(\C)CCC=C(C)C)(C/C=C(\C)CCC=C(C)C)C(=O)/C=C/c2ccc(OC/C=C(\C)CCC=C(C)C)c(OC)c2)ccc1OC/C=C(\C)CCC=C(C)C`, the half-inhibitory concentration (IC50) came out at 2 µM on Prostaglandin E synthase and 786 µM on Histone deacetylase.
Turning to `COc1cc(/C=C/C(=O)CC(=O)/C=C/c2ccc(O)c(OC)c2)ccc1O` [CURCUMIN], the IC50 on Prostaglandin E synthase was 0.22 µM.
As for `COc1cc(/C=C/C(=O)CC(=O)/C=C/c2ccc(OC/C=C(\C)CC/C=C(\C)CCC=C(C)C)c(OC)c2)ccc1OC/C=C(\C)CC/C=C(\C)CCC=C(C)C`, the IC50 is 2 µM on Prostaglandin E synthase and 122 µM on Histone deacetylase.
`COc1cc(/C=C/C(=O)C(CC=C(C)C)C(=O)/C=C/c2ccc(OCC=C(C)C)c(OC)c2)ccc1OCC=C(C)C`: the concentration for half-maximal inhibition (IC50) on Prostaglandin E synthase came to 2 µM.
As to `COc1cc(/C=C/C(=O)CC(=O)/C=C/c2ccc(OC/C=C(\C)CC/C=C(\C)CCC=C(C)C)c(OC)c2)ccc1O`, the 50% inhibitory concentration (IC50) at Prostaglandin E synthase came out at 2 µM; at Histone deacetylase, 84.2 µM.
Turning to `COc1cc(/C=C/C(=O)C(CC=C(C)C)(CC=C(C)C)C(=O)/C=C/c2ccc(OCC=C(C)C)c(OC)c2)ccc1OCC=C(C)C`, the IC50 on Prostaglandin E synthase was found to be 2 µM.
Turning to `COc1cc(/C=C/C(=O)CC(=O)/C=C/c2ccc(OCC=C(C)C)c(OC)c2)ccc1O`, the results for the half-inhibitory concentration (IC50) at Prostaglandin E synthase and against Histone deacetylase were 0.93 µM and 5620 µM, respectively.
